Active and inactive are the calls of the source. The calls are words filed in the database; no cut-off is given here.
Columns and labels:
AZF [1] = test: Inhibition of Cav3.2 channel in bovine AZF cells at 10 uM by cell patch clamp assay; type: cell-based; conditions: Bos taurus
Method in brief: (§1)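 Whole-cell T-type Ca2+ currents were recorded from bovine AZF cells 2–12 h after plating (10–15 pF, <15 µm). The pipette held CsCl/BAPTA/MgATP at pH 7.2, and the bath held TEA-Cl with 20 mM Ca2+ at pH 7.4. Current was recorded in standard saline, then the cell was superfused with 5, 10 or 20 µM curcumin, and % inhibition of current amplitude was measured (n = 4–6).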

AZF [2] = test: Inhibition of Cav3.2 channel in bovine AZF cells at 20 uM by cell patch clamp assay; type: cell-based; conditions: Bos taurus; method in brief: as §1
[3] = Inhibition of ACTH-stimulated cortisol secretion in bovine AZF cells after 24 hrs by EIA; type: functional, Bos taurus
AZF [4] = test: Inhibition of ACTH-stimulated cortisol secretion in bovine AZF cells at 1 to 20 uM after 0.5 hrs by EIA; type: functional, cell-based; conditions: Bos taurus
Method in brief: (§2)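 AZF cells were taken from steer adrenals and plated 24 h on fibronectin in serum-containing DMEM/F12 with antioxidants, then moved to serum-free supplemented DMEM/F12. They were exposed to ACTH(1–24) ± curcumin (1–20 µM) for 0.5, 2 or 24 h. Collected media were assayed for cortisol by EIA, in duplicate from duplicate samples, as mean ± SEM.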

AZF [5] = test: Inhibition of Cav3.2 channel in bovine AZF cells at 5 uM by cell patch clamp assay; type: cell-based; conditions: Bos taurus; method in brief: as §1
[6] = Induction of cortisol secretion in bovine AZF cells at 20 uM after 0.5 to 24 hrs by EIA relative to control; type: functional, Bos taurus
Method in brief: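 AZF cells from adrenal glands of 2–3 yr steers were plated 24 h on fibronectin in DMEM/F12 with 10% FBS, tocopherol, selenite and ascorbate. Medium was then switched to serum-free DMEM/F12 with BSA, ascorbate, tocopherol, insulin and transferrin, with or without compound, at 37 °C. Media were collected at 0.5, 2 and 24 h, and cortisol was measured by EIA (duplicates of duplicate samples, mean ± SEM).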

[7] = Inhibition of ACTH-stimulated cortisol secretion in bovine AZF cells after 3 hrs by EIA; type: functional, Bos taurus
[8] = Inhibition of ACTH-stimulated cortisol secretion in bovine AZF cells at 10 uM after 0.5 hrs by EIA; type: functional; conditions: Bos taurus; method in brief: as §2
[9] = Inhibition of ACTH-induced StAR mRNA expression in bovine AZF cells at 10 uM after 24 hrs using [alpha32P]dCTP labeled probes by Northern blot analysis; type: functional; conditions: Bos taurus
Method in brief: (§3)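 Steer AZF cells ((5–8) × 10^6 per dish, fibronectin-coated) were plated 24 h with serum, then held in serum-free supplemented DMEM/F12. They were preincubated 10 min with curcumin (10 µM), then given 2 nM ACTH for 24 h. Total RNA (10 µg/lane) was run on a denaturing gel and Northern blotted with bovine CYP11a1 or StAR probes. Bands were quantified by phosphorimaging as % control, with 18S rRNA as loading reference and ≥2 experiments.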

[10] = Inhibition of 8CPT-cAMP-induced cortisol secretion in bovine AZF cells at 10 uM after 1 hr by EIA; type: functional; conditions: Bos taurus
Method in brief: (§4)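 Bovine adrenal zona fasciculata cells from 2–3-yr steers were plated on fibronectin-coated dishes in DMEM/F12 with 10% FBS and antioxidants for 24 h. They were then switched to serum-free DMEM/F12 with BSA, ascorbate, tocopherol, insulin and transferrin, and treated with 250 µM 8CPT-cAMP ± curcumin (1–20 µM). Medium cortisol was measured by EIA in duplicate from duplicate samples, as mean ± SEM.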

[11] = target: T1, Potassium channel subfamily K member 2 (Bos taurus, UniProt Q8HY88); test: Inhibition of TREK-1 K(+) channel in bovine AZF cells; type: cell-based
T1 sequence (Q8HY88 whole entry): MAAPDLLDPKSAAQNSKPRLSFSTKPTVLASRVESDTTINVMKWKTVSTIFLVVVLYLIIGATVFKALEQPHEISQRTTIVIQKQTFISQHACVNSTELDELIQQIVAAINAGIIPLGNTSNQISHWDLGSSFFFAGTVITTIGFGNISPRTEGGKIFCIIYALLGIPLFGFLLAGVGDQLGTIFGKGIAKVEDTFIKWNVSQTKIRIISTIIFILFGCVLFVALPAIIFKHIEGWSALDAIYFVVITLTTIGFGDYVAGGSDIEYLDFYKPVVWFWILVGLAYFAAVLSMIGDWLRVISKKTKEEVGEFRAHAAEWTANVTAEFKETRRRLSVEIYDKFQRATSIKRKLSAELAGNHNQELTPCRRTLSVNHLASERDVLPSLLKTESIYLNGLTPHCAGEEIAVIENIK

[12] = Inhibition of 8CPT-cAMP-induced cortisol secretion in bovine AZF cells at 10 uM after 24 hrs by EIA; type: functional; conditions: Bos taurus; method in brief: as §4
[13] = Inhibition of ACTH-induced CYP11a1 mRNA expression in bovine AZF cells at 10 uM after 24 hrs using [alpha32P]dCTP labeled probes by Northern blot analysis; type: functional; conditions: Bos taurus; method in brief: as §3
AZF [14] = test: Inhibition of 8CPT-cAMP-induced cortisol secretion in bovine AZF cells at 1 to 20 uM after 1 hr by EIA; type: functional, cell-based; conditions: Bos taurus; method in brief: as §4
[15] = Inhibition of ACTH-stimulated cortisol secretion in bovine AZF cells at 10 uM after 2 hrs by EIA; type: functional; conditions: Bos taurus; method in brief: as §2
[16] = Inhibition of Ang2-stimulated cortisol secretion in bovine AZF cells at 20 uM after 2 hrs by EIA; conditions: Bos taurus
[17] = Inhibition of ACTH-stimulated cortisol secretion in bovine AZF cells at 10 uM after 2 4 hrs by EIA; type: functional; conditions: Bos taurus; method in brief: as §2

## COc1cc(/C=C/C(=O)CC(=O)/C=C/c2ccc(O)c(OC)c2)ccc1O [CURCUMIN]
AZF [1]
  inhibition: 41%
AZF [2]
  inhibition: 53.3%
[3]
  inhibition (INH): 92%
AZF [4]
  inhibition: Active
AZF [5]
  inhibition: 31.9%
[6]
  fold change (FC): 2
[7]
  inhibition (INH): 89%
[8]
  inhibition at 10 µM: 81.1%
[9]
  inhibition at 10 µM: 99%
[10]
  inhibition at 10 µM: 92.9%
[11]
  IC50: 930 nM
[12]
  inhibition at 10 µM: 96.8%
[13]
  inhibition at 10 µM: 59%
AZF [14]
  inhibition: Active
[15]
  inhibition at 10 µM: 92.4%
[16]
  inhibition at 20 µM: 94.5%
[17]
  inhibition at 10 µM: 91%

From ChEMBL document CHEMBL1154211, “Curcumin inhibits ACTH- and angiotensin II-stimulated cortisol secretion and Ca(v)3.2 current” (J Nat Prod, 2009)
